According to paper PMC8026699 (Cancer research, 2021):

Tested on: SKBr3 cells
Experiment: 13C2-acetate labeling of palmitate in SKBr3 cells
Format: cell-based, human
Conditions: SKBr3, 100 μM 13C2-acetate, 24 hr, N10 and H1 conditions
In short: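 SKBr3 cells were grown 24 h in serum-like modified Eagle's medium with 100 μM 13C2-acetate, either in N10 (normoxia, 10% dialyzed FBS) or H1 (1% O2, 1% dialyzed FBS), with vehicle or test compound. Lipids were extracted with methanol/chloroform/PBS, saponified in 0.3 M KOH in 90% methanol at 70°C for 1 h, then hexane-extracted. Palmitate labeling was measured by C18 LC-MS; mean ± S.D., n = 3.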

CCn1c(C(O)(c2ccccc2)c2ccccc2)nc2ccc(C(=O)NC[C@@H](C)O)cc21 [VY-3-135, (R)-1-ethyl-2-(hydroxydiphenylmethyl)-N-(2-hydroxypropyl)-1H-benzo[d]imidazole-6-carboxamide]
fatty acid (palmitate) synthesis from 13C2-acetate: completely blocked fatty acid synthesis from acetate
